Key:
[1] = target: T1, Dihydrofolate reductase (Homo sapiens, UniProt P00374); test: Inhibition of human dihydrofolate reductase using dihydrofolate as substrate in presence of NADPH by UV-vis spectrophotometry analysis
T1 sequence (P00374 whole entry): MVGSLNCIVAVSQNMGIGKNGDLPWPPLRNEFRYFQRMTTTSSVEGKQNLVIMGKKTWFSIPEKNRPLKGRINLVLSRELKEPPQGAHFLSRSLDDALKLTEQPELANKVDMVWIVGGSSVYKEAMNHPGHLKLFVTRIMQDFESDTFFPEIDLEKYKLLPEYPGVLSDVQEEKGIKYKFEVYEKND

[2] = tested on: Plasmodium falciparum; test: Antimalarial activity against Plasmodium falciparum TM4/8.2 infected in human erythrocytes assessed as reduction in [3H]-hypoxanthine incorporation pretreated for 24 hrs followed by [3H]-hypoxanthine addition measured after 18 hrs by liquid scintillation counting method; assay type: functional, organism-based
[3] = tested on: Plasmodium falciparum; test: Antimalarial activity against pyrimethamine-resistant Plasmodium falciparum V1/S expressing Dihydrofolate reductase N51I/C59R/S108N/I164L mutant infected in human erythrocytes assessed as reduction in [3H]-hypoxanthine incorporation pretreated for 18 hrs followed by [3H]-hypoxanthine addition measured after 24 hrs by liquid scintillation counting method; assay type: functional, organism-based
Summary of the method: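 P. falciparum V1/S kept in continuous culture in human erythrocytes at 37 °C under 3% CO2. Growth inhibition was read as [3H]-hypoxanthine incorporation.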

[4] = Competitive inhibition of Plasmodium falciparum dihydrofolate reductase N51I/C59R/S108N/I164L quadruple mutant expressed in Escherichia coli BL21(DE3)pLysS using dihydrofolate as substrate in presence of NADPH by UV-vis spectrophotometry analysis
Summary of the method: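 Quadruple-mutant PfDHFR expressed from a pET plasmid in E. coli BL21(DE3)pLysS, induced with 0.4 mM IPTG at 20 °C for 20 h. Cells lysed by French press at 18,000 psi. Enzyme purified on methotrexate-Sepharose in 20 mM potassium phosphate pH 7.0 with 50 mM KCl, 10 mM DTT, 0.1 mM EDTA and 20% glycerol. Activity read spectrophotometrically at 25 °C. Ki measured in microplate format, assuming competitive inhibition.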

[5] = tested on: Vero; test: Cytotoxicity against African green monkey Vero cells by sulforhodamine B assay; assay type: cell-based; settings: Chlorocebus sabaeus
[6] = Competitive inhibition of wild type Plasmodium falciparum dihydrofolate reductase expressed in Escherichia coli BL21(DE3)pLysS using dihydrofolate as substrate in presence of NADPH by UV-vis spectrophotometry analysis
Summary of the method: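 Wild-type PfDHFR expressed from pET plasmid after 0.4 mM IPTG induction at 20 °C for 20 h. Cells lysed by French press at 18,000 psi. Enzyme purified on methotrexate-Sepharose in 20 mM potassium phosphate pH 7.0 with 0.1 mM EDTA, 10 mM DTT, 50 mM KCl and 20% glycerol. Activity read spectrophotometrically at 25 °C. Ki measured in microplate format, assuming competitive inhibition.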

[7] = tested on: dihydrofolate reductase; test: Selectivity ratio of Ki for human dihydrofolate reductase to Ki for wild type Plasmodium falciparum TM4/8.2 dihydrofolate reductase; assay type: toxicity; settings: read-out: Ratio Ki
[8] = tested on: dihydrofolate reductase; test: Selectivity ratio of Ki for human dihydrofolate reductase to Ki for Plasmodium falciparum dihydrofolate reductase N51I/C59R/S108N/I164L quadruple mutant; assay type: toxicity; settings: read-out: Ratio Ki
[9] = tested on: Plasmodium falciparum; test: Ratio of compound IC50 to pyrimethamine IC50 for antimalarial activity against Plasmodium falciparum TM4/8.2 infected in human erythrocytes; assay type: functional
[10] = tested on: Plasmodium falciparum; test: Ratio of compound IC50 to pyrimethamine IC50 for antimalarial activity against Plasmodium falciparum V1/S infected in human erythrocytes; assay type: functional
[11] = Selectivity ratio of IC50 for African green monkey Vero cells to IC50 for Plasmodium falciparum TM4/8.2 infected in human erythrocytes; assay type: toxicity, cell-based; settings: read-out: Ratio IC50
[12] = Selectivity ratio of IC50 for African green monkey Vero cells to IC50 for Plasmodium falciparum V1/S infected in human erythrocytes; assay type: toxicity, cell-based; settings: read-out: Ratio IC50

Row | Compound | Ki ([1]; read-out: Ki) [nM] | IC50 [2] [nM] | IC50 [3] [nM] | Ki [4] [nM] | IC50 [5] [nM] | Ki [1] | Ki [6] [nM] | selectivity ratio [7] | selectivity ratio [8] | Ratio IC50 [9] | Ratio IC50 [10] | selectivity ratio [11] | selectivity ratio [12]
1 | CCc1nc(N)nc(N)c1-c1ccccc1 | 10.4 | 720 | > 50000 | – | – | – | – | – | – | – | – | – | –
2 | Cl.Nc1nc(N)c(-c2cccc(Cl)c2)c(CCCCCOc2ccccc2)n1 | 18.4 | 430 | 9170 | 3.2 | 7210 | – | – | – | – | – | – | – | –
3 | Cl.Nc1nc(N)c(-c2ccccc2)c(COc2cccc(OCCCC(=O)O)c2)n1 | 556 | 5240 | 31100 | – | > 50000 | – | – | – | – | – | – | – | –
4 | CCOC(=O)CCCOc1ccccc1CCc1nc(N)nc(N)c1-c1cccc(Cl)c1 | 23.4 | 710 | 5240 | – | 8130 | – | – | – | – | – | – | – | –
5 | Cl.Nc1nc(N)c(-c2cccc(Cl)c2)c(CCCCOc2cccc(OCC(=O)O)c2)n1 | 13.4 | 43 | 1420 | 0.72 | > 50000 | – | – | – | – | – | – | – | –
6 | Cl.Nc1nc(N)c(-c2ccccc2)c(CCCOc2cccc(OCC(=O)O)c2)n1 | 18.2 | 71 | 2710 | 0.5 | > 10000 | – | – | – | – | – | – | – | –
7 | Cl.Nc1nc(N)c(-c2cccc(Cl)c2)c(CCc2ccccc2OCCCc2ccccc2)n1 | – | 6250 | 5500 | – | 650 | Active | – | – | – | – | – | – | –
8 | Cl.Nc1nc(N)c(-c2ccccc2)c(COc2cccc(OCC(=O)O)c2)n1 | 509 | 52600 | > 100000 | – | > 100000 | – | – | – | – | – | – | – | –
9 | Cl.Nc1nc(N)c(-c2cccc(Cl)c2)c(CCc2ccccc2OCc2ccccc2)n1 | 14.4 | 1940 | 4810 | 3.06 | 400 | – | – | – | – | – | – | – | –
10 | Cl.Nc1nc(N)c(-c2cccc(Cl)c2)c(CCCOc2cccc(OCCCC(=O)O)c2)n1 | 19.6 | 49 | 440 | 0.98 | > 10000 | – | – | – | – | – | – | – | –
11 | Cl.Nc1nc(N)c(-c2cccc(Cl)c2)c(CCCCOc2cccc(OCCCC(=O)O)c2)n1 | 21.7 | 51 | 3000 | 0.93 | > 100000 | – | – | – | – | – | – | – | –
12 | Cl.Nc1nc(N)c(-c2ccccc2)c(CCCCCOc2ccccc2)n1 | 32.9 | 380 | 7890 | 3.61 | 7910 | – | 0.3 | 110 | 9.11 | 4.75 | 0.08 | 20.8 | 1
13 | Cl.Nc1nc(N)c(-c2cccc(Cl)c2)c(COc2cccc(OCCCC(=O)O)c2)n1 | 74.2 | 1800 | 6200 | – | > 100000 | – | – | – | – | – | – | – | –
14 | Cl.Nc1nc(N)c(-c2ccccc2)c(CCc2ccccc2OCc2ccccc2)n1 | 22.1 | 650 | 4370 | – | 1870 | – | – | – | – | – | – | – | –
15 | Cl.Nc1nc(N)c(-c2ccccc2)c(CCCCOc2ccccc2)n1 | 48.7 | 360 | 11200 | 1.73 | 15400 | – | – | – | – | – | – | – | –
16 | CCOC(=O)CCCOc1ccccc1CCc1nc(N)nc(N)c1-c1ccccc1.Cl | 32.4 | 1250 | > 10000 | – | > 10000 | – | – | – | – | – | – | – | –
17 | Cl.Nc1nc(N)c(-c2ccccc2)c(CCCCOc2cccc(OCCCC(=O)O)c2)n1 | 34.8 | 71 | 3910 | 1.24 | > 100000 | – | – | – | – | – | – | – | –
18 | Cl.Nc1nc(N)c(-c2ccccc2)c(CCCOc2ccccc2)n1 | 12.5 | 130 | 15100 | 1.37 | 1390 | – | – | – | – | – | – | – | –
19 | Cl.Nc1nc(N)c(-c2ccccc2)c(CCc2ccccc2OCCCc2ccccc2)n1 | 27.3 | 6730 | 6150 | – | 4960 | – | – | – | – | – | – | – | –
20 | Cl.Nc1nc(N)c(-c2cccc(Cl)c2)c(CCCCOc2ccccc2)n1 | 12.8 | 340 | 6940 | 1.49 | 5150 | – | – | – | – | – | – | – | –
21 | Cl.Nc1nc(N)c(-c2cccc(Cl)c2)c(CCCOc2ccccc2)n1 | 8.72 | 170 | 3420 | 1.16 | 470 | – | 0.24 | 36.3 | 7.52 | 2.13 | 0.03 | 2.76 | 0.14
22 | Cl.Nc1nc(N)c(-c2cccc(Cl)c2)c(COc2cccc(OCC(=O)O)c2)n1 | 52.4 | 6010 | 11400 | – | > 10000 | – | – | – | – | – | – | – | –
23 | Cl.Nc1nc(N)c(-c2ccccc2)c(CCCOc2cccc(OCCCC(=O)O)c2)n1 | 29.1 | 52 | 540 | 1.26 | > 25000 | – | – | – | – | – | – | – | –
24 | Cl.Nc1nc(N)c(-c2ccccc2)c(CCCCOc2cccc(OCC(=O)O)c2)n1 | 46 | 58 | > 1000 | 1.04 | > 1000 | – | 0.5 | 91.9 | 44.2 | 0.73 | 0.01 | > 17.2 | –
25 | Cl.Nc1nc(N)c(-c2cccc(Cl)c2)c(CCCOc2cccc(OCC(=O)O)c2)n1 | 13.6 | 48 | 430 | 0.41 | > 50000 | – | – | – | – | – | – | – | –
26 | CCc1nc(N)nc(N)c1-c1ccc(Cl)cc1 [PYRIMETHAMINE] | – | – | > 100000 | 385 | – | – | 0.6 | – | – | – | – | – | –
